# Assay outcomes as filed in PubChem BioAssay.
# Most compounds without a hit are left out; they make up all but 3.7% or so of the library.
# KCNQ1 pot – potentiators or activators of KCNQ1 channel, primary screen, cell-based, thallium flux, high-throughput; CHO-K1 KCNQ1, thallium flux FluxOR fluorescence; hits give high values; B-score at 10 µM; hit rate 0.35% among 310,000;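 active = fluorescence ratio B-score, a plate-corrected score, at least three library SD, with initial intensity B-score within 5 SD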
#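 Schedule – 37 °C overnight plating, 90-min dark dye load, 20-min compound pretreatment · System – stable KCNQ1 CHO-K1 line · Probe or stimulus – thallium- and potassium-containing depolarizing buffer · Measured by – kinetic FluxOR fluorescence, 10 s baseline plus 110 s post-stimulus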
# KCNQ1 block – inhibitors of human KCNQ1 channel, primary screen, cell-based, thallium flux, high-throughput | Potassium voltage-gated channel subfamily KQT member 1 (Homo sapiens), P51787 | CHO-K1 KCNQ1, FluxOR thallium flux fluorescence; hits give high values | B-score at 10 µM | hit rate 1.3% among 310,000 | AID 2642, 2010;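 active = compounds whose thallium flux B-score, printed positive for inhibition, exceeds three library SD while starting fluorescence stays within three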;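 also: channel opened by potassium depolarization with thallium stimulus after 20 min compound exposure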
# KCNK9 inh – KCNK9 potassium channel inhibitors, primary screen, HEK293 cells, thallium flux | Potassium channel subfamily K member 9 (Homo sapiens), Q9NPC2 | FluxOR thallium flux fluorescence; hits give low values | B-score at 10 µM | hit rate 1.2% among 310,000 | AID 488922, 2010;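 active = ratio B-score over 3 SD below the library mean, with starting fluorescence within 5 SD of its mean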;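 also: negative B-score means less thallium flux so channel inhibition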
# Kir21 block – inhibitors of mouse Kir2.1 inward-rectifier potassium channel. B-score at 10 µM. Inward rectifier potassium channel 2 (Mus musculus), P35561. hit rate 0.85% among 310,000. HEK293-Kir2.1, FluxOR thallium flux fluorescence; hits give low values;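 active = fluorescence ratio B-score at or below minus 3 SD of library scores, with starting-brightness B-score within 2 SD, cut at about -4.2 in these data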;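 also: channel flux triggered by added potassium and thallium sulfate stimulus; B-score of peak minus minimum fluorescence over baseline after thallium stimulus; more negative B-score means stronger Kir2.1 block with less thallium influx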
# hERG protect – hERG rescue from dofetilide block, primary screen, cell-based, CHO-hERG, FluxOR thallium flux, dofetilide IC70. Voltage-gated inwardly rectifying potassium channel KCNH2 (Homo sapiens), Q12809. dofetilide IC70 present. activation (rescue from dofetilide block), less the hit threshold, % at 10 µM. hit rate 0.51% among 310,000. AID 1511, 2009;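 active = activation above the mean of controls blocked by dofetilide plus 5 SD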;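 also: thallium influx through hERG after potassium depolarization seen as dye fluorescence rise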
# KCNK3 inh – human KCNK3 channel inhibitors, primary screen, CHO cells, FluxOR thallium flux, B-score | Potassium channel subfamily K member 3 (Homo sapiens), O14649 | FluxOR fluorescence; hits give low values | B-score at 10 µM | hit rate 0.84% among 340,000 | AID 602410, 2012;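 active = B-score under library mean minus 4 SD, starting fluorescence ratio at most library mean plus 5 SD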;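 also: more negative B-score means stronger inhibition of thallium flux through KCNK3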
# Target sequence (O14649 whole entry, looked up): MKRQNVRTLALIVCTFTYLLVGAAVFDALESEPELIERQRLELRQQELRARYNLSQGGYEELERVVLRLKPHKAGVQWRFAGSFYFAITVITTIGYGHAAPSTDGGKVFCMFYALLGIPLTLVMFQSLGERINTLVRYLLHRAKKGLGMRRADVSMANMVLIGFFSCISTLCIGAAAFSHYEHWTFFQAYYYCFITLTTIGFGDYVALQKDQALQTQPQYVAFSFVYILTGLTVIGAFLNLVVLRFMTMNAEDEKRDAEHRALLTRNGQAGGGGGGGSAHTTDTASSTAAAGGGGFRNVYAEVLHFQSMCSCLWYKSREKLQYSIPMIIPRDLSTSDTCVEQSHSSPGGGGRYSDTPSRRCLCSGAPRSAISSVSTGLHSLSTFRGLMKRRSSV
# KCNK9 inh conf – KCNK9 potassium channel inhibitors, confirmation, HEK293 cells, thallium flux, duplicate | shares compounds with KCNK9 inh | FluxOR thallium flux fluorescence | inhibition, % at 10 µM | hit rate 43% among 4,900 | AID 492992, 2010;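 active = thallium signal inhibited by more than 5 SD of the compound-free buffer control wells, on both duplicate plates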;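 also: 0% = assay buffer control wells without compound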
# Kir2-1 spec – mouse Kir2.1 channel inhibition, confirmation, selectivity assay for KCNK9 modulator project, cell-based, HEK293, thallium flux | shares compounds with KCNK9 inh | Kir2.1 cells, FluxOR thallium flux fluorescence | inhibition, % at 10 µM | hit rate 4% among 4,900;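 active = thallium signal drop more than 5 SD beyond the mean of the no-compound control wells, seen in both duplicate plates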;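 also: signal is fluorescence rise after thallium addition divided by baseline fluorescence; plate controls were assay buffer only for no effect and full block by chlorpromazine control for full effect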
# KCNK9 uninduced – thallium flux in non-induced HEK293 cells, confirmation, counter-screen for KCNK9 inhibitor project, cell-based, second counter screen, non-induced KCNK9-HEK293 | hit rate 40% among 4,900 | shares compounds with KCNK9 inh | inhibition, % at 10 µM | FluxOR thallium flux;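 active = thallium signal drop beyond 5 SD of the untreated control mean, on both duplicate plates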;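 also: plate controls were buffer only IC0 wells for no effect and SID17386958 at its maximal inhibitory level for full effect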
# Starred values were filed as active, the others as inactive; i = inactive; x = no result shown.
SMILES,KCNQ1 pot,KCNQ1 block,KCNK9 inh,Kir21 block,hERG protect,KCNK3 inh,KCNK9 inh conf,Kir2-1 spec,KCNK9 uninduced
CN(C)C(=O)c1ccccc1Sc1ccc(Cl)cc1Cl,i,i,i,-4.2,-12,i,x,x,x
CCOC(=O)COn1c(=O)c(-c2cccs2)[n+]([O-])c2ccccc21,i,i,-8.3*,-4.2,-13,i,46%*,i,47%*
COc1ccc(-c2csc(N(CCCN(C)C)C(=O)c3ccccc3C)n2)cc1,i,i,i,-0.19,-6,i,x,x,x
Clc1ccccc1CN(Cc1ccco1)Cc1nnnn1C1CCCC1,i,i,-9.9*,-2.9,-5,i,60%*,47%*,41%*
Cc1cccc(C)c1NC(=O)CNC(=O)Cc1ccccc1[N+](=O)[O-],i,i,i,-0.22,-4,i,x,x,x
CC(NC(=O)c1ccco1)C(=O)OCC(=O)c1ccc(Cl)s1 (stereo not given),i,i,i,1.6,-4,i,x,x,x
CCCCSc1nnc2n(CCc3ccccc3)c(=O)c3c4c(sc3n12)COC(C)(C)C4,i,i,i,0.33,-16,i,i,i,i
O=C(Cn1c2c(c(-c3ccccc3)cc1=O)CCCC2)N1CCCCCC1,i,i,i,0.36,-18,i,i,i,32%*
COc1ccc(OC)c(Nc2nc(C3CC3)nc3c2nnn3Cc2ccccc2)c1,i,i,i,-0.69,-10,i,i,i,i
COc1cc(/C=C2\C(=N)N3N=C(S(C)(=O)=O)SC3=NC2=O)cc(OC)c1OCCOc1cccc(C)c1,i,i,i,1.7,-34,i,i,i,i
Cc1ccccc1Cn1nc(C)c(NC(=O)c2noc3c2CC(C(C)(C)C)CC3)c1C (stereo not given),i,i,i,0.74,-4,i,x,x,x
COc1ccc(/C=C2/SC(=S)N(NS(=O)(=O)c3ccc(C)cc3)C2=O)cc1,12*,i,i,1.2,-10,i,i,i,i
O=C(COC(=O)c1cc(-c2ccccc2)nc2ccccc12)Nc1ccc2c(c1)OCO2,i,i,i,0.44,-6,i,x,x,x
CN(C(=O)COc1ncnc2sccc12)c1ccccc1,i,i,i,-0.05,-4,i,x,x,x
C=C1CC2C(=O)N(Cc3ccccc3)C(C(=O)OCC)(C(=O)OCC)C1N2C(=O)OC(C)(C)C (stereo not given),i,i,-12*,-1.3,-9,i,47%*,i,37%*
CCCS(=O)(=O)c1c(S(=O)(=O)CCC)c2c(N)cccn2c1C(=O)c1ccc(F)cc1,i,i,i,0,-8,i,x,x,x
Cn1c(C(=O)N2CCCC(C(=O)NCCCSC3CCCCC3)C2)cc2sccc21 (stereo not given),i,i,i,0.32,-4,i,i,i,i
COCCN(CC(=O)Nc1ccccc1C(F)(F)F)C(=O)/C=C/c1ccc2ccccc2n1,x,x,x,x,x,i,x,x,x
O=C(O)C(Cc1ccnc2ccccc12)=NO,x,x,x,x,x,i,x,x,x
Cc1ccc(COc2ccc(/C=N/O)cc2)cc1,i,i,i,-1.5,-7,i,x,x,x
COc1ccc(-c2csc(NC(C)c3nc4cc(Cl)c(Cl)cc4n3CCOCCO)n2)cc1 (stereo not given),i,i,-8.6*,0.39,-6,i,32%*,i,40%*
